Measured values collected from several papers.
Protocols differ between the studies behind these lines.
Target: Tyrosine-protein kinase FRK (FRK, Homo sapiens, UniProt P42685)

Compound	assay	conditions	endpoint	result
Cn1cc(-c2cc(F)cc(N3CCn4c(cc5c4CCCC5)C3=O)c2CO)cc(Nc2ccc(N3CCN(C4COC4)CC3)cn2)c1=O	enzyme activity, inhibitor	0.1 µM	inhibition	15%
CC(C)(C)c1cc(C=C(C#N)C#N)cc(Br)c1O	enzyme activity, inhibitor	0.5 µM	remaining activity	99.3%
COc1cc(Nc2ncc(F)c(Nc3ccc4c(n3)NC(=O)C(C)(C)O4)n2)cc(OC)c1OC	binding, competition with immobilised ligand	10 µM	inhibition	96%
COc1ncccc1-c1cnn2ccc(N3CCN(C(=O)OC(C)C)CC3)nc12	binding, competition with immobilised ligand	1 µM	remaining binding	63%
Cc1nn(C)cc1-c1nc2c(N3CCN(Cc4ccc(Cl)cc4)CC3)c(Cl)cnc2[nH]1	binding, competition with immobilised ligand	1 µM	remaining binding	100%
Cn1cc(-c2cccc(N3CCc4c(sc5c4CC(C)(C)C5)C3=O)c2CO)cc(Nc2ccncn2)c1=O	enzyme activity, inhibitor	1 µM	inhibition	9%
N#CC1(c2ccccn2)CCN(Cc2cc(C(=O)O)c(=O)n3ccccc23)CC1	cell-free assay, competition with immobilised ligand	1 µM	remaining binding	100%
Nc1ncc(-c2nc(N3CCOCC3)nc(N3CCOCC3)n2)c(C(F)F)n1	binding, competition with immobilised ligand	10 µM	remaining binding	100%
O=c1[nH]c2ccccc2n1C1CCN(Cc2ccc(-c3[nH]c4cc5ncnc5cc4nc3-c3ccccc3)cc2)CC1	cell-free assay	0.5 µM	remaining signal	102%
Cn1cncc1[C@](O)(COc1ccc(C#N)cc1-c1ccc(OC(F)(F)F)cc1)c1ccc(C#N)cc1	cell-free assay, competition with immobilised ligand	1 µM	remaining binding	100%
